From ChEMBL document CHEMBL1275335, “Design and synthesis of 2-arylbenzimidazoles and evaluation of their inhibitory effect against Chlamydia pneumoniae” (J Med Chem, 2010) come the findings set out here.

Converted amounts (≈) assume the structure as drawn. The source made the active and inactive calls.

Series [1] deals with Chlamydia pneumoniae. Put plainly: Chlamydiostatic activity against Chlamydia pneumoniae CV6 infected in human Hep2 cells after 72 hrs by fluorescence assay. Format: functional, HEp-2. To be noted: CV6, 72 h. In outline:
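Confluent HEp-2 monolayers on coverslips were centrifuged with C. pneumoniae CV-6 (10^3 IFU/mL; 1700g, 45 min, 35 C). Medium was replaced with MEM containing cycloheximide 1 μg/mL and serial 2-fold compound dilutions. After 72 h at 35 C, 5% CO2, inclusions were stained with fluorescein-conjugated anti-Chlamydia LPS mAb. MIC is the lowest concentration with no IFU; titrations were run in duplicate.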

Series [2] has as its system Chlamydia pneumoniae. Put plainly: Antibacterial activity against Chlamydia pneumoniae CWL029 infected in human HL cells assessed as inhibition of bacterial growth at 10 uM after 72 hrs by TR-FIA method. The series is classed as functional. In outline: (§1)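 HL cells were seeded at 6×10^4/well in RPMI 1640 with 7.5% FBS, 2 mM glutamine and gentamicin, then infected 24 h later with CWL-029 at MOI 0.2 plus 0.5 μg/mL cycloheximide and centrifuged 1 h. Compounds were added in six replicates for 72 h at 37 C. After methanol fixation, wells were labelled with europium-conjugated chlamydial antibody (100 ng/mL, 30 min, 37 C) and read by time-resolved fluorescence; rifampicin 0.012 μM served as control.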

A short description of series [3]: Cytotoxicity against human HL cells assessed as cell viability at 10 uM after 72 hrs by celltiter-glo analysis. The series is classed as cell-based. As to conditions: read-out: Activity. The gist of the method: (§2)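 After 72 h, viability was measured as intracellular ATP by CellTiter-Glo luminescence after partial medium replacement. Results are expressed as a percentage of cells given DMSO-adjusted medium.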
A general note: In ATP-based viability assays light output follows the ATP content of the culture.

The test system of series [4] is Staphylococcus aureus. Put plainly: Antibacterial activity against Staphylococcus aureus ATCC 25923 assessed as inhibition of bacterial growth at 50 uM after 18 hrs by photometric method. The series is classed as functional. In outline: (§3)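 Bacteria were dispensed with 0.01% resazurin and compound, reaching a final 50 μM; ampicillin 25 μM was the control. After 18 h at 37 C, resazurin was read photometrically at 600 nm.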

For series [5], the system named is HL. Put plainly: Cytotoxicity against human HL cells at 2.5 uM after 72 hrs by celltiter-glo analysis. The series is classed as cell-based. In outline: as §2
Series [6] concerns Chlamydia pneumoniae. Put plainly: Antibacterial activity against Chlamydia pneumoniae CV6 infected in human Hep2 cells assessed as minimal chlamydiocidal activity after 72 hrs by fluorescence assay. Format: functional, HEp-2. To be noted: CV6, 72 h. In outline:
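CV-6 was grown in HEp-2 cells under 2-fold compound dilutions (MEM, cycloheximide 1 μg/mL, 72 h, 35 C). Drug medium was then removed, wells washed with PBS pH 7.4 and fed drug-free medium. Monolayers were disrupted, passed onto fresh monolayers, incubated and stained with fluorescein anti-LPS mAb. MCC is the lowest concentration giving no IFU in the antibiotic-free passage; run in duplicate.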

The subject of series [7] is Escherichia coli. Put plainly: Antibacterial activity against Escherichia coli ATCC 25922 assessed as inhibition of bacterial growth at 50 uM after 18 hrs by photometric method. Format: functional, organism-based. The gist of the method:
as §3

Series [8] relates to Chlamydia pneumoniae. Put plainly: Antibacterial activity against Chlamydia pneumoniae CWL029 infected in human HL cells after 72 hrs by TR-FIA method. Format: functional, cell-based. As to conditions: in the assay text read “immunofluorescence method” for “TR-FIA method”. The gist of the method: as §1

For orientation: MIC means the smallest concentration in the dilution series that meets the test's criterion for growth inhibition. Read a low MIC as greater potency. The term inhibition denotes the change of the read-out against control, counted positive when it falls. With `O=C(Nc1cccc(-c2nc3ccccc3[nH]2)c1)c1cccs1`, in series [1], inhibition of growth (MIC) required 196 µM (≈ 62.6 µg/mL). The inhibition at 10 µM in series [2] was determined as 89%. The viability at 72 h, 10 µM in series [3] is 98%. Moreover, the “growth inhibition (GI)” value in series [4] and in series [7] was “inactive” in each case. In series [5], the Activity entry was “Non-toxic”. In addition, the MCC in series [6] is over 196 µM.

As a reminder, the IC50 is the concentration at which inhibition is half-maximal. Read a high IC50 as weaker potency. As to `O=C(Nc1cccc(-c2nc3ccccc3[nH]2)c1)c1cccc(C(F)(F)F)c1`, the minimum inhibitory concentration (MIC) in series [1] is 3.2 µM (≈ 1.22 µg/mL). For the same molecule, the inhibition at 10 µM in series [2] was found to be 99%. In addition, in series [3], the viability at 72 h, 10 µM came out at 69%. For the same molecule, the inhibition of growth at 50 µM in series [4] (ATCC 25923, 18 h, read-out: GI) was determined as 85%. In addition, in series [8], the IC50 is 3 µM. In addition, the Activity result in series [5] was “Non-toxic”. Also, the MCC in series [6] amounted to 50.4 µM. Moreover, the “growth inhibition (GI)” value in series [7] was “inactive”.

With `O=C(Nc1cccc(-c2nc3ccccc3[nH]2)c1)C1CCCCC1`, the MIC in series [1] worked out at 24.5 µM (≈ 7.83 µg/mL). Further, the inhibition at 10 µM in series [2] came to 100%. Besides, in series [3], the viability at 72 h, 10 µM came to 94%. For the same molecule, the “growth inhibition (GI)” value in series [4] and in series [7] was “inactive” in each case. For the same molecule, the Activity result in series [5] was “Non-toxic”. Moreover, the MCC in series [6] was determined as 24.5 µM.

As for `CC[C@H]1OC(=O)[C@H](C)[C@@H](O[C@H]2C[C@@](C)(OC)[C@@H](O)[C@H](C)O2)[C@H](C)[C@@H](O[C@@H]2O[C@H](C)C[C@H](N(C)C)[C@H]2O)[C@](C)(O)C[C@@H](C)C(=O)[C@H](C)[C@@H](O)[C@]1(C)O` [ERYTHROMYCIN], it took 0.17 µM (≈ 0.125 µg/mL) to inhibit growth in series [1] (MIC). Also, the MCC in series [6] was found to be 0.17 µM.

As for `O=C(Nc1cccc(-c2nc3ccccc3[nH]2)c1)c1ccsc1`, the MIC in series [1] is over 196 µM. Besides, the inhibition at 10 µM in series [2] turned out to be 68%. Further, in series [3], the viability at 72 h, 10 µM was 98%. For the same molecule, the “growth inhibition (GI)” value in series [4] and in series [7] was “inactive” throughout. The Activity entry in series [5] is listed as “Non-toxic”. Moreover, the MCC in series [6] was over 196 µM.

In turn, `Cc1ccccc1C(=O)Nc1cccc(-c2nc3ccccc3[nH]2)c1` returned a minimum inhibitory concentration (MIC) in series [1] of 6.1 µM (≈ 2 µg/mL). In addition, the inhibition at 10 µM in series [2] was found to be 99%. For the same molecule, the viability at 72 h, 10 µM in series [3] was 90%. Besides, the “growth inhibition (GI)” value in series [4] and in series [7] was “inactive” throughout. Further, the Activity result in series [5] is “Non-toxic”. Besides, the MCC in series [6] was 24.5 µM.

For the molecule `Cc1ccc2[nH]c(-c3cccc(NC(=O)c4cccs4)c3)nc2c1`, it took 12.6 µM (≈ 4.2 µg/mL) to inhibit growth in series [1] (MIC). In addition, the inhibition at 10 µM in series [2] came out at 99%. The viability at 72 h, 10 µM in series [3] came out at 95%. For the same molecule, the “growth inhibition (GI)” value in series [4] and in series [7] was “inactive” throughout. Besides, the Activity result in series [5] is on record as “Non-toxic”. Moreover, in series [6], the MCC was found to be 12.6 µM.

Turning to `COc1ccc2[nH]c(-c3cccc(NC(=O)c4ccsc4)c3)nc2c1`, the MIC in series [1] came to 12.6 µM (≈ 4.4 µg/mL). Further, in series [2], the inhibition at 10 µM is 73%. Also, the viability at 72 h, 10 µM in series [3] stood at 95%. Further, the “growth inhibition (GI)” value in series [4] and in series [7] was “inactive” each time. Also, the Activity result in series [5] is on record as “Non-toxic”. For the same molecule, the MCC in series [6] amounted to 12.6 µM.

As to `COc1ccc2[nH]c(-c3cccc(NC(=O)c4cccs4)c3)nc2c1`, the inhibition at 10 µM in series [2] stood at 74%. Also, the viability at 72 h, 10 µM in series [3] was 98%. Besides, the “growth inhibition (GI)” value in series [4] and in series [7] was “inactive” in each case.

Consider `Cn1cccc1C(=O)Nc1cccc(-c2nc3ccccc3[nH]2)c1`, for which the inhibition at 10 µM in series [2] amounted to 80%. The viability at 72 h, 10 µM in series [3] turned out to be 104%. Also, the “growth inhibition (GI)” value in series [4] and in series [7] was “inactive” each time.

On to `Cc1cccc2[nH]c(-c3cccc(NC(=O)c4cccs4)c3)nc12`, for which the inhibition at 10 µM in series [2] was 89%. Moreover, the viability at 72 h, 10 µM in series [3] was 102%. The “growth inhibition (GI)” value in series [4] and in series [7] was “inactive” throughout.

As to `COC(=O)c1cccc(C(=O)Nc2cccc(-c3nc4ccccc4[nH]3)c2)c1`, in series [2], the inhibition at 10 µM was 99%. For the same molecule, the viability at 72 h, 10 µM in series [3] is 99%. In addition, the “growth inhibition (GI)” value in series [4] and in series [7] was “inactive” in each case.

Regarding `Cc1cccc(C(=O)Nc2cccc(-c3nc4ccccc4[nH]3)c2)c1`, in series [1], inhibition of growth (MIC) required 3.2 µM (≈ 1.05 µg/mL). In series [2], the inhibition at 10 µM came to 98%. Moreover, the viability at 72 h, 10 µM in series [3] came out at 99%. In addition, the “growth inhibition (GI)” value in series [4] and in series [7] was “inactive” throughout. In series [8], this molecule yielded a half-maximal inhibitory concentration (IC50) of 2 µM. Further, the Activity result in series [5] is “Non-toxic”. Further, the MCC in series [6] amounted to 3.2 µM.

Consider `Cc1c(NC(=O)c2cccs2)cccc1-c1nc2ccccc2[nH]1`, for which, in series [2], the inhibition at 10 µM is 59%. The viability at 72 h, 10 µM in series [3] turned out to be 87%. The “growth inhibition (GI)” value in series [4] and in series [7] was “inactive” throughout.

On to `O=C(Nc1cccc(-c2nc3ccccc3[nH]2)c1)c1ccccc1`, for which the inhibition at 10 µM in series [2] worked out at 99%. In series [3], the viability at 72 h, 10 µM was found to be 98%. Moreover, the “growth inhibition (GI)” value in series [4] and in series [7] was “inactive” in each case.

In series [1], `O=C(Nc1cccc(-c2nc3cc(Cl)ccc3[nH]2)c1)c1cccs1` came in with an MIC of 196 µM (≈ 69.4 µg/mL). The inhibition at 10 µM in series [2] came out at 89%. In addition, in series [3], the viability at 72 h, 10 µM was determined as 92%. Besides, the “growth inhibition (GI)” value in series [4] and in series [7] was “inactive” each time. Besides, the Activity result in series [5] is recorded as “Non-toxic”. In addition, the MCC in series [6] was over 196 µM.

For the molecule `O=C(Nc1cccc(-c2nc3ccccc3[nH]2)c1)c1cscn1`, the inhibition at 10 µM in series [2] worked out at 39%. Further, the viability at 72 h, 10 µM in series [3] came out at 98%. Also, the “growth inhibition (GI)” value in series [4] and in series [7] was “inactive” throughout.
